Measured values published in ChEMBL document CHEMBL1275521, “Fluoroquinolone enhances the mutation frequency for meropenem-selected carbapenem resistance in Pseudomonas aeruginosa, but use of the high-potency drug doripenem inhibits mutant formation” (2008).
In brackets after ≈: the same amount, converted by molar mass.

What was measured:
Pseudomonas aeruginosa [1] = assay: Antimicrobial activity against Pseudomonas aeruginosa PAO1 SO20 harboring mexAB-oprM gene after 18 hrs by agar dilution method; type: functional
Pseudomonas aeruginosa [2] = assay: Antimicrobial activity against Pseudomonas aeruginosa PAO1 after 18 hrs by agar dilution method; type: functional
Procedure, shortened: (§1)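 MICs by agar dilution following CLSI guidelines; plates incubated 18 h at 37°C.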

Pseudomonas aeruginosa [3] = assay: Antimicrobial activity against Pseudomonas aeruginosa PAO1 KTS harboring mexAB-oprM gene after 18 hrs by agar dilution method; type: functional
Procedure, shortened: (§2)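 Carbapenem-resistant mutants were isolated on carbapenem-containing AB3 agar after 10^6-fold dilution and broth culture, with or without ciprofloxacin or ofloxacin. Randomly picked colonies were checked for MIC by agar dilution following CLSI guidelines, with 18 h incubation at 37°C. PAO1KTL and PAO1KTS came from meropenem selection without fluoroquinolone.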

Pseudomonas aeruginosa [4] = assay: Antimicrobial activity against Pseudomonas aeruginosa GP4KT11 harboring oprD gene after 18 hrs by agar dilution method; settings: GP4KT11, 18 h
Pseudomonas aeruginosa [5] = assay: Antimicrobial activity against wild-type Pseudomonas aeruginosa GP20 after 18 hrs by agar dilution method; type: functional; procedure, shortened: as §1
Pseudomonas aeruginosa [6] = assay: Antimicrobial activity against Pseudomonas aeruginosa GP61KT51 harboring oprD,mexAB-oprM gene after 18 hrs by agar dilution method; type: functional
Pseudomonas aeruginosa [7] = assay: Antimicrobial activity against wild-type Pseudomonas aeruginosa GP61 after 18 hrs by agar dilution method; type: functional; procedure, shortened: as §1
Pseudomonas aeruginosa [8] = assay: Antimicrobial activity against Pseudomonas aeruginosa GP37KT31 harboring oprD gene after 18 hrs by agar dilution method; type: functional; procedure, shortened: as §2
Pseudomonas aeruginosa [9] = assay: Antimicrobial activity against Pseudomonas aeruginosa GP20KT21 harboring oprD gene after 18 hrs by agar dilution method; type: functional; procedure, shortened: as §2
Pseudomonas aeruginosa [10] = assay: Antimicrobial activity against Pseudomonas aeruginosa PAO1 IPM46 harboring oprD gene after 18 hrs by agar dilution method; type: functional
Pseudomonas aeruginosa [11] = assay: Antimicrobial activity against Pseudomonas aeruginosa GP62KT41 harboring oprD gene after 18 hrs by agar dilution method; type: functional; procedure, shortened: as §2
Pseudomonas aeruginosa [12] = assay: Antimicrobial activity against Pseudomonas aeruginosa GP4KT111 harboring oprD,mexAB-oprM gene after 18 hrs by agar dilution method; type: functional
Pseudomonas aeruginosa [13] = assay: Antimicrobial activity against wild-type Pseudomonas aeruginosa GP37 after 18 hrs by agar dilution method; type: functional; procedure, shortened: as §1
Pseudomonas aeruginosa [14] = assay: Antimicrobial activity against Pseudomonas aeruginosa PAO1 KTL harboring oprD gene after 18 hrs by agar dilution method; type: functional; procedure, shortened: as §2
Pseudomonas aeruginosa [15] = assay: Antimicrobial activity against wild-type Pseudomonas aeruginosa GP62 after 18 hrs by agar dilution method; type: functional; procedure, shortened: as §1
Pseudomonas aeruginosa [16] = assay: Antimicrobial activity against Pseudomonas aeruginosa PAO1 KTL1 harboring oprD, mexAB-oprM gene after 18 hrs by agar dilution method; type: functional
Pseudomonas aeruginosa [17] = assay: Antimicrobial activity against wild-type Pseudomonas aeruginosa GP4 after 18 hrs by agar dilution method; type: functional; procedure, shortened: as §1
Pseudomonas aeruginosa [18] = assay: Antimicrobial activity against Pseudomonas aeruginosa GP4KT111 harboring oprD gene after 18 hrs by agar dilution method; type: functional; settings: GP4KT11

Compound | MIC (Pseudomonas aeruginosa [1]; PAO1 SO20, 18 h) | MIC (Pseudomonas aeruginosa [2]; PAO1, 18 h) | MIC (Pseudomonas aeruginosa [3]) | MIC (Pseudomonas aeruginosa [4]) | MIC (Pseudomonas aeruginosa [5]; GP20, 18 h) | MIC (Pseudomonas aeruginosa [6]; GP61KT51, 18 h) | MIC (Pseudomonas aeruginosa [7]; GP61, 18 h) | MIC (Pseudomonas aeruginosa [8]; GP37KT31, 18 h) | MIC (Pseudomonas aeruginosa [9]; GP20KT21, 18 h) | MIC (Pseudomonas aeruginosa [10]; PAO1 IPM46, 18 h) | MIC (Pseudomonas aeruginosa [11]; GP62KT41, 18 h) | MIC (Pseudomonas aeruginosa [12]; GP4KT111, 18 h) | MIC (Pseudomonas aeruginosa [13]; GP37, 18 h) | MIC (Pseudomonas aeruginosa [14]) | MIC (Pseudomonas aeruginosa [15]; GP62, 18 h) | MIC (Pseudomonas aeruginosa [16]; PAO1 KTL1, 18 h) | MIC (Pseudomonas aeruginosa [17]; GP4, 18 h) | other results
CC1COc2c(N3CCN(C)CC3)c(F)cc3c(=O)c(C(=O)O)cn1c23 (stereo unspecified) [OFLOXACIN] | 3.1 µg/mL (≈ 8.58 µM) | 0.8 µg/mL (≈ 2.21 µM) | 3.1 µg/mL (≈ 8.58 µM) | 1.6 µg/mL (≈ 4.43 µM) | 1.6 µg/mL (≈ 4.43 µM) | 6.3 µg/mL (≈ 17.4 µM) | 1.6 µg/mL (≈ 4.43 µM) | 1.6 µg/mL (≈ 4.43 µM) | 1.6 µg/mL (≈ 4.43 µM) | 0.8 µg/mL (≈ 2.21 µM) | 1.6 µg/mL (≈ 4.43 µM) | 6.3 µg/mL (≈ 17.4 µM) | 1.6 µg/mL (≈ 4.43 µM) | 0.8 µg/mL (≈ 2.21 µM) | 1.6 µg/mL (≈ 4.43 µM) | 3.1 µg/mL (≈ 8.58 µM) | 1.6 µg/mL (≈ 4.43 µM) | –
CCN1CCN(C(=O)N[C@@H](C(=O)N[C@@H]2C(=O)N3[C@@H]2SC(C)(C)[C@@H]3C(=O)O)c2ccccc2)C(=O)C1=O [PIPERACILLIN] | 12.5 µg/mL (≈ 24.2 µM) | 3.1 µg/mL (≈ 5.99 µM) | 12.5 µg/mL (≈ 24.2 µM) | 100 µg/mL (≈ 193 µM) | 100 µg/mL (≈ 193 µM) | 12.5 µg/mL (≈ 24.2 µM) | 3.1 µg/mL (≈ 5.99 µM) | 100 µg/mL (≈ 193 µM) | 100 µg/mL (≈ 193 µM) | 3.1 µg/mL (≈ 5.99 µM) | 100 µg/mL (≈ 193 µM) | 200 µg/mL (≈ 386 µM) | 100 µg/mL (≈ 193 µM) | 3.1 µg/mL (≈ 5.99 µM) | 100 µg/mL (≈ 193 µM) | 12.5 µg/mL (≈ 24.2 µM) | 100 µg/mL (≈ 193 µM) | –
GENTAMICIN | – | – | 1.6 µg/mL | – | – | – | – | – | – | – | – | – | – | 1.6 µg/mL | – | – | – | MIC (Pseudomonas aeruginosa [1]): 1.6 µg/mL; MIC (Pseudomonas aeruginosa [2]): 1.6 µg/mL; MIC (Pseudomonas aeruginosa [5]): 3.1 µg/mL; MIC (Pseudomonas aeruginosa [18]): 100 µg/mL; MIC (Pseudomonas aeruginosa [6]): 1.6 µg/mL; MIC (Pseudomonas aeruginosa [7]): 1.6 µg/mL; MIC (Pseudomonas aeruginosa [8]): 100 µg/mL; MIC (Pseudomonas aeruginosa [9]): 3.1 µg/mL; MIC (Pseudomonas aeruginosa [10]): 1.6 µg/mL; MIC (Pseudomonas aeruginosa [11]): 1.6 µg/mL; MIC (Pseudomonas aeruginosa [12]): 100 µg/mL; MIC (Pseudomonas aeruginosa [13]): 100 µg/mL; MIC (Pseudomonas aeruginosa [15]): 1.6 µg/mL; MIC (Pseudomonas aeruginosa [16]): 1.6 µg/mL; MIC (Pseudomonas aeruginosa [17]): 100 µg/mL
C[C@@H](O)[C@H]1C(=O)N2C(C(=O)O)=C(SCCNC=N)C[C@H]12 [IMIPENEM ANHYDROUS] | 0.8 µg/mL (≈ 2.67 µM) | 0.8 µg/mL (≈ 2.67 µM) | 0.8 µg/mL (≈ 2.67 µM) | 12.5 µg/mL (≈ 41.8 µM) | 0.8 µg/mL (≈ 2.67 µM) | 6.3 µg/mL (≈ 21 µM) | 6.3 µg/mL (≈ 21 µM) | 12.5 µg/mL (≈ 41.8 µM) | 12.5 µg/mL (≈ 41.8 µM) | 12.5 µg/mL (≈ 41.8 µM) | 12.5 µg/mL (≈ 41.8 µM) | 12.5 µg/mL (≈ 41.8 µM) | 0.8 µg/mL (≈ 2.67 µM) | 12.5 µg/mL (≈ 41.8 µM) | 0.8 µg/mL (≈ 2.67 µM) | 12.5 µg/mL (≈ 41.8 µM) | 0.8 µg/mL (≈ 2.67 µM) | –
CC(C)(O/N=C(\C(=O)N[C@@H]1C(=O)N2C(C(=O)[O-])=C(C[n+]3ccccc3)CS[C@H]12)c1csc(N)n1)C(=O)O [CEFTAZIDIME] | 6.3 µg/mL (≈ 11.5 µM) | 1.6 µg/mL (≈ 2.93 µM) | 6.3 µg/mL (≈ 11.5 µM) | 1.6 µg/mL (≈ 2.93 µM) | 1.6 µg/mL (≈ 2.93 µM) | 12.5 µg/mL (≈ 22.9 µM) | 3.1 µg/mL (≈ 5.67 µM) | 1.6 µg/mL (≈ 2.93 µM) | 1.6 µg/mL (≈ 2.93 µM) | 1.6 µg/mL (≈ 2.93 µM) | 1.6 µg/mL (≈ 2.93 µM) | 6.3 µg/mL (≈ 11.5 µM) | 1.6 µg/mL (≈ 2.93 µM) | 1.6 µg/mL (≈ 2.93 µM) | 1.6 µg/mL (≈ 2.93 µM) | 6.3 µg/mL (≈ 11.5 µM) | 1.6 µg/mL (≈ 2.93 µM) | –
C[C@@H](O)[C@H]1C(=O)N2C(C(=O)O)=C(S[C@@H]3CN[C@H](CNS(N)(=O)=O)C3)[C@H](C)[C@H]12 [DORIPENEM] | 0.4 µg/mL (≈ 0.951 µM) | 0.2 µg/mL (≈ 0.476 µM) | 0.4 µg/mL (≈ 0.951 µM) | 1.6 µg/mL (≈ 3.8 µM) | 0.2 µg/mL (≈ 0.476 µM) | 1.6 µg/mL (≈ 3.8 µM) | 0.8 µg/mL (≈ 1.9 µM) | 1.6 µg/mL (≈ 3.8 µM) | 1.6 µg/mL (≈ 3.8 µM) | 0.8 µg/mL (≈ 1.9 µM) | 0.8 µg/mL (≈ 1.9 µM) | 3.1 µg/mL (≈ 7.37 µM) | 0.2 µg/mL (≈ 0.476 µM) | 0.8 µg/mL (≈ 1.9 µM) | 0.1 µg/mL (≈ 0.238 µM) | 1.6 µg/mL (≈ 3.8 µM) | 0.2 µg/mL (≈ 0.476 µM) | –
O=C(O)c1cn(C2CC2)c2cc(N3CCNCC3)c(F)cc2c1=O [CIPROFLOXACIN] | 0.8 µg/mL (≈ 2.41 µM) | 0.2 µg/mL (≈ 0.604 µM) | 0.8 µg/mL (≈ 2.41 µM) | 0.2 µg/mL (≈ 0.604 µM) | 0.2 µg/mL (≈ 0.604 µM) | 0.8 µg/mL (≈ 2.41 µM) | 0.2 µg/mL (≈ 0.604 µM) | 0.2 µg/mL (≈ 0.604 µM) | 0.2 µg/mL (≈ 0.604 µM) | 0.2 µg/mL (≈ 0.604 µM) | 0.2 µg/mL (≈ 0.604 µM) | 0.8 µg/mL (≈ 2.41 µM) | 0.2 µg/mL (≈ 0.604 µM) | 0.2 µg/mL (≈ 0.604 µM) | 0.2 µg/mL (≈ 0.604 µM) | 0.8 µg/mL (≈ 2.41 µM) | 0.2 µg/mL (≈ 0.604 µM) | –
C[C@@H](O)[C@H]1C(=O)N2C(C(=O)O)=C(S[C@@H]3CN[C@H](C(=O)N(C)C)C3)[C@H](C)[C@H]12 [MEROPENEM] | 1.6 µg/mL (≈ 4.17 µM) | 0.2 µg/mL (≈ 0.522 µM) | 1.6 µg/mL (≈ 4.17 µM) | 3.1 µg/mL (≈ 8.08 µM) | 0.2 µg/mL (≈ 0.522 µM) | 6.3 µg/mL (≈ 16.4 µM) | 1.6 µg/mL (≈ 4.17 µM) | 3.1 µg/mL (≈ 8.08 µM) | 3.1 µg/mL (≈ 8.08 µM) | 1.6 µg/mL (≈ 4.17 µM) | 3.1 µg/mL (≈ 8.08 µM) | 12.5 µg/mL (≈ 32.6 µM) | 0.2 µg/mL (≈ 0.522 µM) | 1.6 µg/mL (≈ 4.17 µM) | 0.2 µg/mL (≈ 0.522 µM) | 6.3 µg/mL (≈ 16.4 µM) | 0.2 µg/mL (≈ 0.522 µM) | –
